Assay results pooled from the literature.
Protocols differ between the studies behind these lines.
Cell line: L02
Observed: cell growth or viability

Compound | test | conditions | IC50 [µM]
Oc1c(Br)cc(Br)c2cccnc12 | MTT | 48 h | > 100
Cc1cc(Oc2ccc(NC(=O)c3cc(-c4cccs4)no3)cc2F)c2nncn2n1 | MTT | – | > 50
Oc1c(I)cc(I)c2cccnc12 | MTT | 48 h | 71
COCCCOc1ccnc(COc2ccc(NC(=O)Nc3ccc(Cl)cc3)cc2)c1C | MTT | 72 h | > 100
Cc1cc(Oc2ccc(NC(=O)c3sc(-c4ccncc4)nc3C)cc2)n2ncnc2n1 | MTT | – | > 50
COc1cc(C2Oc3cc([C@H]4Oc5cc(O)cc(O)c5C(=O)[C@@H]4O)ccc3OC2CO)ccc1O (stereo partly shown) | CCK-8 | 72 h | > 300
Cc1c(OCC(F)(F)F)ccnc1COc1ccc(NC(=O)Nc2ccc(Cl)c(C(F)(F)F)c2)cc1 | MTT | 72 h | > 100
Cc1cc(Oc2ccc(NC(=O)c3sc(-c4ccccn4)nc3C)cc2)c2nncn2n1 | MTT | – | > 50
COc1ccc(NC(=O)Nc2ccc(OCc3nccc(OC)c3OC)cc2)cc1 | MTT | 72 h | > 100
COc1ccnc(-c2cc(OC)ccn2)c1 | MTT | 48 h | > 50
